Results gathered from unrelated publications.
≈ marks a conversion by molar mass, not a printed value.

SMILES	target or system	assay	test system	setting	quantity	value
CCN(CC)CCO[C@H]1CC[C@@]2(C)C(=CC[C@@H]3[C@@H]2CC[C@]2(C)C(=O)CC[C@@H]32)C1	MA104	cell growth or viability, MTS		24 h	CC50	219 µM
C#Cc1ccc2c(c1)C(c1ccccn1)=NCc1c(-c3cnco3)ncn1-2.Cl			water	10 min, 37 °C	kinetic solubility	2400 µg/mL
CC[C@@H]1CN2CCc3c([nH]c4cccc(OC)c34)[C@H]2C[C@@H]1/C(=C\OC)C(=O)OC	dog Hepatocyte	metabolic stability	hepatocytes		half-life	> 2 h
CC[C@H](C)[C@H](NC(=O)[C@H](CCCNC(=N)N)NC(=O)[C@H](CCC(=O)O)NC(C)=O)C(=O)N[C@H]1CSSC[C@@H](C(=O)N[C@H](C(N)=O)[C@@H](C)O)NC(=O)[C@H](CCCNC(=N)N)NC(=O)[C@H](Cc2c[nH]cn2)NC(=O)[C@H](Cc2cccc3ccccc23)NC(=O)CNC(=O)[C@H](Cc2c[nH]c3ccccc23)NC(=O)[C@H](CC(=O)O)NC(=O)[C@H](CCC(N)=O)NC(=O)[C@H](Cc2c[nH]c3ccccc23)NC(=O)[C@H](C(C)C)NC1=O			PBS	pH 7.4	solubility	380 µg/mL (≈ 188 µM)
Cc1ncc(C)n2nc(/C=C/c3nc(N4CCCC4)cc(N4CCOCC4)n3)nc12			male beagle dog, plasma	oral, 0.3 mg/kg	bioavailability	42%
CC[C@H](C)[C@H](NC(C)=O)C(=O)N[C@H]1CSSC[C@@H](C(=O)N[C@H](C(N)=O)[C@@H](C)O)NC(=O)[C@H](CCCNC(=N)N)NC(=O)[C@H](Cc2c[nH]cn2)NC(=O)[C@@](C)(CC)NC(=O)CNC(=O)[C@H](Cc2c[nH]c3ccccc23)NC(=O)[C@H](CC(=O)O)NC(=O)[C@H](CCC(N)=O)NC(=O)[C@H](Cc2c[nH]c3ccccc23)NC(=O)[C@H](C(C)C)NC1=O			PBS	pH 7.4	solubility	3600 µg/mL (≈ 2190 µM)
N[C@@H]1C[C@H]1c1ccccc1 (racemic)	Cytochrome P450 2A6 (CYP2A6, Homo sapiens, UniProt P11509)	enzyme activity, inhibitor, fluorescence			IC50	0.49 µM
CC1(C)CC(NC(=O)C(=O)Nc2ccc(Cl)cc2)CC(C)(C)N1	Cf2Th-CCR5	cell growth or viability, MTS		48 h	CC50	> 100 µM
COc1ccc2[nH]cc(CCN(C)C)c2c1		potentiometric	water		pKa	9.1
